Drawing on ChEMBL document CHEMBL1145033, “2-Amino-3-benzoylthiophene allosteric enhancers of A1 adenosine agonist binding: new 3, 4-, and 5-modifications” (J Med Chem, 2003), this text covers inhibition, EC50 and Activity for 31 molecules.

The first assay concerns the target T1, Adenosine receptor A1 (Homo sapiens) (UniProt P30542).
T1 sequence (whole entry): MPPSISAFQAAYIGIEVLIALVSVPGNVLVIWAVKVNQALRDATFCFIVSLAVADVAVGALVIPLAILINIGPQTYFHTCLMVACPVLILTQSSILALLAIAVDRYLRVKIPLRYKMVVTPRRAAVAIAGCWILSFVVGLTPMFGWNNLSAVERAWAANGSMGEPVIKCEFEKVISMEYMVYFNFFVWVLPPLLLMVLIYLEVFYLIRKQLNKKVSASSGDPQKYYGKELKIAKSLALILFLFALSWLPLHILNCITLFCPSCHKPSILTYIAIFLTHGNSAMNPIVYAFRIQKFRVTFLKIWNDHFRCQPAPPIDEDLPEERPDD
The assay is described as follows: Inhibition of antagonist [3H]CPX binding to Adenosine A1 receptor membrane at 100 uM. The essentials:
(§1)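 Human A1AR membranes from CHO cells were incubated with 2 nM [3H]CPX and test agent (100 μM) for 90 min at room temperature. Inhibition of equilibrium antagonist binding was then measured.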
Take `Cc1sc(N)c(C(=O)c2cccc(C(F)(F)F)c2)c1C`: the inhibition (commonly the drop in the measured response relative to a control, in per cent) came out at 85%.

The target of the next assay is T2, Adenosine receptor A1 (Homo sapiens, UniProt P30542).
T2 sequence (P30542 whole entry): T1 sequence (whole entry)
The assay is described as follows: Effective dose as dissociation of [3H]N6-cyclohexyladenosine ([3H]CHA) from CHO-K1 membrane after treatment with allosteric enhancer and (R)-PIA.
With `Nc1sc(Br)c(-c2cccc(C(F)(F)F)c2)c1C(=O)c1ccccc1`, the EC50 (as a rule, the concentration needed to bring the measured effect to its halfway point) is 6.36 µM.

The next assay deals with T1, Adenosine receptor A1 (Homo sapiens). The assay is described as follows: Inhibition of antagonist [3H]-CPX binding to Adenosine A1 receptor membrane at 100 uM. The essentials: as §1
In turn, `Nc1sc(Br)c(-c2cccc(C(F)(F)F)c2)c1C(=O)c1ccccc1` yielded an inhibition of 29%.

The next assay has the same target. The assay can be described thus: Dissociation of [3H]N6-cyclohexyladenosine ([3H]CHA) from CHO-K1 membrane expressing human adenosine A1 receptor after treatment with allosteric enhancer at 100 uM and (R)-PIA.
For `Nc1sc(-c2ccccc2)cc1C(=O)OCc1ccccc1`, the Activity is 8%. Still for that read-out and setting: the result for `Nc1sc(-c2ccccc2)c(-c2ccccc2)c1C(=O)c1ccc2ccccc2c1` reads 4.2%. Take `Nc1sc(-c2ccccc2)c(-c2ccccc2)c1C(=O)OCc1ccccc1`: the Activity worked out at 18.6%. With `Nc1sc(-c2ccccc2)c(-c2ccc(Cl)cc2)c1C(=O)c1ccc(Cl)cc1`, the Activity is 8.7%. As for `Nc1sc(Br)c(-c2cccc(C(F)(F)F)c2)c1C(=O)c1ccccc1`, the Activity came to 91%. Take `Nc1sc(Br)c(-c2ccc(-c3ccccc3)cc2)c1C(=O)c1ccccc1`: the Activity worked out at 42.7%. Regarding `Cc1ccc(-c2c(-c3ccccc3)sc(N)c2C(=O)Cc2ccccc2)cc1`, the Activity came to 1.9%. Same read-out and setting: the result for `Nc1sc(Br)c(-c2cccc([N+](=O)[O-])c2)c1C(=O)c1ccccc1` reads 21.8%; that for `Nc1sc(-c2ccccc2)c(-c2ccccc2)c1C(=O)c1ccccc1`, 10.7%; that for `Nc1sc(-c2ccccc2)c(-c2ccc(Cl)cc2)c1C(=O)c1cccc2ccccc12`, 11.9%. On the same count and under the same terms, the result for `Cc1sc(N)c(C(=O)c2cccc(C(F)(F)F)c2)c1C` reads 19%; that for `Nc1sc(-c2ccccc2)c(-c2ccccc2)c1C(=O)N(Cc1ccccc1)Cc1ccccc1`, 14.1%; that for `Nc1sc(-c2ccccc2)c(-c2ccc(Cl)cc2)c1C(=O)c1ccccc1`, 5.6%.

Take `Cc1ccc(-c2c(-c3ccccc3)sc(N)c2C(=O)c2ccc3ccccc3c2)cc1`: the Activity is 10.9%. In the case of `Nc1sc(-c2ccccc2)c(-c2ccccc2)c1C(=O)c1cccc(Cl)c1`, the Activity came out at 9.4%. On to `Nc1sc(Br)c(-c2ccc3ccccc3c2)c1C(=O)c1ccccc1`, for which the Activity was 49.7%.

With `Nc1sc(-c2ccccc2)c(-c2ccc(Cl)cc2)c1C(=O)c1ccc(-c2ccccc2)cc1`, the Activity worked out at 10.5%. Regarding `Cc1ccc(-c2c(-c3ccccc3)sc(N)c2C(=O)c2ccc(-c3ccccc3)cc2)cc1`, the Activity came out at 3.6%. As to `Nc1sc(-c2ccccc2)c(-c2ccccc2)c1C(=O)c1ccc(Cl)cc1`, the Activity is 10.8%.

In the case of `Nc1sc(-c2ccccc2)c(-c2ccccc2)c1C(=O)c1ccc(-c2ccccc2)cc1`, the Activity came to 1.5%. For `Nc1sc(-c2ccccc2)c(-c2ccccc2)c1C(=O)OCc1cccc(C(F)(F)F)c1`, the Activity was determined as 48%. Regarding `Nc1sc(-c2ccccc2)c(-c2ccccc2)c1C(=O)c1cccc2ccccc12`, the Activity turned out to be 52.3%. Consider `CCOC(=O)c1c(N)sc(Br)c1-c1cccc([N+](=O)[O-])c1`, for which the Activity came out at 26%.

With `Cc1ccc(-c2c(-c3ccccc3)sc(N)c2C(=O)c2ccccc2)cc1`, the Activity came out at 13.4%. Still for that read-out and setting: next, `CCOC(=O)c1c(N)sc(-c2ccccc2)c1-c1ccc(Cl)cc1`: 42.1%; `Cc1ccc(-c2c(-c3ccccc3)sc(N)c2C(=O)OCc2cccc(C(F)(F)F)c2)cc1`: 62.6%; `N#Cc1ccc(-c2c(Br)sc(N)c2C(=O)c2ccccc2)cc1`: 20.3%.

Consider `Cc1ccc(-c2c(-c3ccccc3)sc(N)c2C(=O)c2ccc(Cl)cc2)cc1`, for which the Activity was 8.4%.

Turning to `Nc1sc(Br)c(-c2ccc(C(F)(F)F)cc2)c1C(=O)c1ccccc1`, the Activity was 80.4%. The same measure, in the same setting: the result for `Nc1sc(Br)c(-c2ccc([N+](=O)[O-])cc2)c1C(=O)c1ccccc1` reads 68.3%. As to `Cc1ccc(-c2c(-c3ccccc3)sc(N)c2C(=O)c2cccc(Cl)c2)cc1`, the Activity was determined as 8.1%.
